Assay results gathered from unrelated publications.
Read-out: cell growth or viability

| SMILES | cell line | assay | setting | IC50 |
| --- | --- | --- | --- | --- |
| O=C1C[C@@H](c2ccccc2)Oc2cc(O)cc(O)c21 | Vero | MTT | 72 h | 103 µM |
| O=c1cc(OCc2cc(-c3ccc(Cl)cc3Cl)no2)c2ccccc2o1 | HL-60 | MTS | 72 h | > 100 µM |
| O=[N+]([O-])c1ccc(NC(=S)N/N=C/c2cccc3cc4ccccc4nc23)cc1 | SK-BR-3 | MTT | 48 h | > 50 µM |
| C[C@H]1[C@H](C)CC[C@]2(C)CC[C@]3(C)C(=CC(=O)[C@@H]4[C@@]5(C)CC[C@@H](O)[C@](C)(C(=O)NCc6cn(-c7cccc(Br)c7)nn6)[C@@H]5CC[C@]43C)[C@H]12 | HDF | MTT | 24 h | 121 µM |
| O=[N+]([O-])c1ccc(Sc2cccc[n+]2[O-])c2nonc12 | MP41 | ATP luminescence | 72 h | 2.59 µM |
| COc1ccc(NC(=S)N/N=C/c2cccc3cc4ccccc4nc23)cc1 | SK-BR-3 | MTT | 48 h | > 50 µM |
| O=C(NO)c1ccc(Cn2cnc3c(Nc4ccc(Br)cc4F)ncnc32)cc1 | U-266 | MTT | 72 h | 0.75 µM |
| COc1cc(C(=O)c2nc(-c3cccc4[nH]cnc34)c[nH]2)cc(OC)c1OC | M14 | MTS | 72 h | 0.0159 µM |
| FC(F)(F)c1cc(OCc2cc(-c3ccc(Cl)cc3Cl)no2)c2ccccc2n1 | HL-60 | MTS | 72 h | > 100 µM |
| C/C(=N/NC(=O)c1cn(-c2ccccc2)nc1-c1ccc(F)cc1)c1c(O)cc(C)oc1=O | Vero | MTT | 48 h | 191 µM |
| CO[C@H]1[C@H](O[C@H]([C@H]2O[C@@H](n3ccc(=O)[nH]c3=O)[C@H](O)[C@@H]2O)[C@H](NCCCNC(=O)[C@@H](NC(=O)[C@@H](NC(=O)N[C@H](C(=O)O)C(C)C)[C@@H]2CCN=C(N)N2)[C@@H](O)C(C)C)C(=O)O)O[C@H](CN)[C@H]1O | SK-BR-3 | WST-1 |  | > 35 µM |
| Clc1ccc(-c2cc(CNc3cccc4cccnc34)on2)c(Cl)c1 | HL-60 | MTS | 72 h | 67.1 µM |
| COc1cccc2c1C(=O)c1c(O)c3c(c(O)c1C2=O)C[C@@](O)(C(=O)CO)C[C@@H]3O[C@H]1C[C@H](N)[C@H](O)[C@H](C)O1 | SK-BR-3 | MTT | 24 h | 54.4 µg/mL |
| COc1cc(C(=O)c2nc(-c3cccc4c3CCN4)c[nH]2)cc(OC)c1OC | M14 | MTS | 72 h | 0.0434 µM |
| COc1ccc(-c2ccc3c(N4CCOC[C@@H]4C)nc(N4CCOC[C@@H]4C)nc3n2)cc1COC(=O)CCOCCOCCOCCONC(=O)c1ccc(F)c(F)c1Nc1ccc(I)cc1F | D54 | WST-1 | 72 h | 0.327 µM |
| CC(C)C[C@H](NC(=O)[C@H](Cc1ccccc1)NC(=O)c1cnccn1)B(O)O | MP41 | ATP luminescence | 72 h | 0.00434 µM |
| C[C@H]1[C@H](C)CC[C@]2(C)CC[C@]3(C)C(=CC(=O)[C@@H]4[C@@]5(C)CC[C@@H](O)[C@](C)(C(=O)NCc6cn(-c7cccc(C(F)(F)F)c7)nn6)[C@@H]5CC[C@]43C)[C@H]12 | HDF | MTT | 24 h | 116 µM |
| O=C(NO)c1ccc(Cn2cnc3c(Nc4cccc([N+](=O)[O-])c4)ncnc32)cc1 | U-266 | MTT | 72 h | 0.31 µM |
| COc1ccc(N(C)c2nc(C)nc3ccccc23)cc1OCCCC(=O)NO | MP41 | ATP luminescence | 72 h | 0.0844 µM |
| COc1cc(C(=O)c2nc(-c3ccnc4[nH]ccc34)c[nH]2)cc(OC)c1OC | M14 | MTS | 72 h | 0.0158 µM |
